For series [1], the system named is PC-3. Kind of series: Cytotoxicity against human PC3 cells after 48 hrs by MTS assay. The series is classed as functional, cell-based. Particulars: PC-3, 48 h.
The nature of series [2]: Lipophilicity, log P of the compound. The conditions noted are these: octanol/water. The series is classed as physicochemical.
A short description of series [3]: Half life in human liver microsomes at 2 uM by LC-MS/MS analysis. The series is classed as ADME. Background: Microsomes from liver hold many membrane-bound enzymes, among them those of drug oxidation.
The test system of series [4] is A-375. The series can be described thus: Cytotoxicity against human A375 cells after 48 hrs by MTS assay. The series is classed as functional, cell-based. The conditions noted are these: A-375, 48 h. In general terms: Tetrazolium dyes change colour on reduction, which living cells bring about.
Series [5] is described as follows: Cytotoxicity against human WM164 cells after 48 hrs by MTS assay. The series is classed as functional, cell-based. The conditions noted are these: WM164, 48 h.
For the next series, the system named is M14. The series can be described thus: Cytotoxicity against human M14 cells after 48 hrs by MTS assay. The series is classed as functional, cell-based. Particulars: M14, 48 h.
The test system of another series is LNCaP. The series can be described thus: Cytotoxicity against human LNCAP cells after 48 hrs by MTS assay. The series is classed as functional, cell-based.
The subject of series [6] is DU-145. Kind of series: Cytotoxicity against human DU145 cells after 48 hrs by MTS assay. The conditions noted are these: DU-145, 48 h. The series is classed as functional, cell-based.
Series [7] can be described thus: Cytotoxicity against human PPC1 cells after 48 hrs by MTS assay. The conditions noted are these: PPC-1, 48 h. The series is classed as functional, cell-based.
Series [8] can be described thus: Half life in mouse liver microsomes at 2 uM by LC-MS/MS analysis. The series is classed as ADME.
Series [9] can be described thus: Cytotoxicity against human M14/LCC6R1 cells after 48 hrs by MTS assay. The series is classed as functional, cell-based. Particulars: M14/LCC6R1, 48 h.
Series [10] deals with PC-3. Kind of series: Cytotoxicity against human paclitaxel-resistant PC3 cells after 48 hrs by MTS assay. The series is classed as functional, cell-based. The conditions noted are these: PC-3, 48 h.
The test system of series [11] is DU-145. The series can be described thus: Cytotoxicity against human paclitaxel-resistant DU145 cells after 48 hrs by MTS assay. Particulars: DU-145, 48 h. The series is classed as functional, cell-based.
The target of a further series is Tubulin (Sus scrofa) (UniProt P02554+P02550). Kind of series: Inhibition of porcine tubulin polymerization measured every 1 min for 60 mins. The series is classed as protein assay. An outline of the steps: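 In vitro microtubule polymerization run with test agents at 5 or 10 μM. Vehicle, paclitaxel (5 μM) and colchicine (5 μM) were run as controls under the same conditions. Curves are from a representative experiment.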
Tubulin (Sus scrofa), sequence (P02550 whole entry, looked up): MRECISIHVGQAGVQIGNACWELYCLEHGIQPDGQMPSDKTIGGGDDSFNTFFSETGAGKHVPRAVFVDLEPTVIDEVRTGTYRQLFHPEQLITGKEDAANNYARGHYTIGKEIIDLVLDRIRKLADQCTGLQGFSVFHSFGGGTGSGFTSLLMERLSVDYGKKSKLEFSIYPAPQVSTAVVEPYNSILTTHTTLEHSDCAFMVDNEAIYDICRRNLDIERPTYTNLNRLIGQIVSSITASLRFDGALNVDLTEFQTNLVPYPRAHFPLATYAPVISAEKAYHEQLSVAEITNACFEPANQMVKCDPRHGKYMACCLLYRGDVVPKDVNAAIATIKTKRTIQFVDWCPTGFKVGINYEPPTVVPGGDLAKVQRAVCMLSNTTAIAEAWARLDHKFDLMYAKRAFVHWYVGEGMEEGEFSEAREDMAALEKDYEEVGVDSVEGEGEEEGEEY
Tubulin (Sus scrofa), sequence (P02554 whole entry, looked up): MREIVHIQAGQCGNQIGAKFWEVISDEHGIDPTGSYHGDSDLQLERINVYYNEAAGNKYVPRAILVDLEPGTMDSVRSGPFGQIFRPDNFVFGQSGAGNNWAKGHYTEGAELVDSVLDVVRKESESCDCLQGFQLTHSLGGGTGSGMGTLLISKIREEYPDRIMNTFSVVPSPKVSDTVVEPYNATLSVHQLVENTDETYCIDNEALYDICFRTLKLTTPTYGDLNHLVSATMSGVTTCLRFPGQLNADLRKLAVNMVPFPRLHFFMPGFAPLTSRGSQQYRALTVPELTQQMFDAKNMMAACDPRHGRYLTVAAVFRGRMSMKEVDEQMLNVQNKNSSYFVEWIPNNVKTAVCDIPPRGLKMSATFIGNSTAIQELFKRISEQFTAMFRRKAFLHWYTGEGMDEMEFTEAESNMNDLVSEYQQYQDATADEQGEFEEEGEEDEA

The subject of series [12] is A-375. The series can be described thus: Cell cycle arrest in human A375 cells at 10 nM after 24 hrs using propidium iodide staining by flow cytometry analysis. The series is classed as functional, cell-based. In short, it runs like this:
(§1)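 Cells treated with test agents for 24 h, then cell cycle distribution measured by flow cytometry; G2/M fraction compared with a vehicle-treated control group; N = 3.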

For series [13], the system named is A-375. The series can be described thus: Cell cycle arrest in human A375 cells assessed as accumulation at G2/M phase at 50 nM after 24 hrs using propidium iodide staining by flow cytometry analysis (reference value: 4 +/- 0.5%). The series is classed as functional. In short, it runs like this: as §1
In general terms: In flow cytometry, cells or beads pass a laser one at a time.

For series [14], the system named is PC-3. The series can be described thus: Cell cycle arrest in human PC3 cells assessed as accumulation at G2/M phase at 10 nM after 24 hrs using propidium iodide staining by flow cytometry analysis. The series is classed as functional, cell-based. In short, it runs like this:
as §1

Calls of active or inactive are those of the source. No cut-off for these calls is given here.

Take `COc1cc(-c2nccc3ccc(-c4ccc5[nH]ccc5c4)cc23)cc(OC)c1OC`: the IC50 in the series with PC-3 [1] came out at 64 nM; in the series with A-375 [4] it was 929 nM; in series [5] it was 227 nM; in the series with M14 it was 74 nM; with LNCaP, 81 nM; in the series on DU-145 [6], 92 nM. The compound also had an IC50 in series [7] of 61 nM. In series [2], this compound showed a log partition coefficient (logP) of 4.63. Further, the half-life at 2 µM is 38.9 min in series [3] and 2.1 min in series [8].
With `COc1cc(-c2nccc3c2NC(c2cccc4cc[nH]c24)N3)cc(OC)c1OC` (stereo not drawn), the IC50 with PC-3 [1] is 1240 nM; with A-375 [4], 984 nM; in the series on M14 it was 1060 nM; in the series with DU-145 [6] it was 2540 nM; in series [9] it was 975 nM; in the series on PC-3 [10], 689 nM. The compound also displayed a half-inhibitory concentration (IC50) with DU-145 [11] of 3660 nM.
On to `COc1cc(-c2nccc3[nH]c(-c4ccc5cc[nH]c5c4)nc23)cc(OC)c1OC`, for which the concentration for half-maximal inhibition (IC50) came out at 8 nM in the series on PC-3 [1]; 3 nM with A-375 [4]; 16 nM in the series with M14; 12 nM in the series on DU-145 [6]; 53 nM in [9]; 13 nM with PC-3 [10]. In addition, in the series on DU-145 [11], the IC50 stood at 12 nM. For the same compound, the half-life at 2 µM in series [3] is 56.3 min; in series [8], 27.7 min. Besides, the inhibition result on Tubulin (Sus scrofa) is “Dose-dependent effect”. For the same compound, the result in the series on A-375 [12] was inactive. In the series with A-375 [13], the Activity came out at 65.9%. The outcome with PC-3 [14] was Active.
For the compound `COc1cc(-c2ccc3ccnc(-c4cc(OC)c(OC)c(OC)c4)c3c2)cc(OC)c1OC`, the results for the IC50 (in the series with A-375 [4]; in series [5]; in the series with M14) were 10700 nM, 6670 nM and 9740 nM, respectively.
Turning to `O=S(=O)(c1ccccc1)n1ccc2c(-c3nc4c(Br)nccc4[nH]3)cccc21`, the half-inhibitory concentration (IC50) (with PC-3 [1]; with A-375 [4]; with M14; with DU-145 [6]; in [9]; in the series with PC-3 [10]) was above 30000 nM each time. Further, the IC50 in the series on DU-145 [11] is above 30000 nM.
Take `COc1cc(-c2nccc3[nH]c(-c4cc5ccccc5[nH]4)nc23)cc(OC)c1OC`: the half-inhibitory concentration (IC50) with PC-3 [1] was 170 nM; in the series on A-375 [4], 175 nM; in the series with M14, 164 nM; in the series on DU-145 [6], 1700 nM; in [9], 191 nM; with PC-3 [10] it was 120 nM. The compound also registered an IC50 in the series with DU-145 [11] of 2040 nM.
With `COc1cc(-c2nccc3[nH]c(-c4cccc5[nH]ccc45)nc23)cc(OC)c1OC`, the concentration for half-maximal inhibition (IC50) was 7 nM in the series on PC-3 [1]; 3 nM in the series on A-375 [4]; 14 nM with M14; 14 nM with DU-145 [6]; 25 nM in series [9]; 12 nM in the series on PC-3 [10]. Also, in the series with DU-145 [11], the IC50 was 17 nM. Moreover, the half-life at 2 µM came out at 33.1 min in series [3] and 10.5 min in series [8]. The inhibition entry at Tubulin (Sus scrofa) is “Dose-dependent effect”. Besides, the outcome in the series with A-375 [12] was inactive. Also, the Activity with A-375 [13] is 42%. In the series with PC-3 [14], the result was Active.
As to `c1cc2ccc(-c3ccc4[nH]ccc4c3)cc2c(-c2ccc3[nH]ccc3c2)n1`, the half-inhibitory concentration (IC50) in the series with PC-3 [1] is 72 nM; with A-375 [4] it was 93 nM; in series [5] it was 147 nM; in the series on M14, 111 nM; in the series on LNCaP, 98 nM; in the series with DU-145 [6], 113 nM. The half-maximal inhibitory concentration (IC50) in [7] stood at 48 nM.
Take `COc1cc(-c2nccc3[nH]c(-c4cccc5c4ccn5S(=O)(=O)c4ccccc4)nc23)cc(OC)c1OC`: the IC50 in the series on PC-3 [1] was 956 nM; in the series with A-375 [4], 263 nM; in the series with M14, 670 nM; in the series with DU-145 [6], 406 nM; in series [9] it was 730 nM; with PC-3 [10], 570 nM. The compound also yielded a half-maximal inhibitory concentration (IC50) with DU-145 [11] of 325 nM.
The compound `COc1cc(C(=O)c2cccc(-c3cc4ccccc4[nH]3)c2)cc(OC)c1OC` came in with an IC50 in the series with PC-3 [1] of 28.2 nM. The compound also yielded a lipophilicity (logP) in series [2] of 4.14. The compound further displayed a half-life at 2 µM in series [3] of 24 min.
With `COc1cc(-c2nccc3[nH]c(-c4cccc5cc[nH]c45)nc23)cc(OC)c1OC`, the IC50 in the series with PC-3 [1] was determined as 43 nM; with A-375 [4], 24 nM; in the series on M14, 28 nM; with DU-145 [6] it was 177 nM; in series [9] it was 53 nM; with PC-3 [10], 65 nM. For the same compound, the concentration for half-maximal inhibition (IC50) with DU-145 [11] was above 30000 nM.
For `COc1cc(-c2nccc3[nH]c(-c4c[nH]c5ccccc45)nc23)cc(OC)c1OC`, the half-maximal inhibitory concentration (IC50) with PC-3 [1] amounted to 27 nM; in the series on A-375 [4] it was 16 nM; in the series on M14, 26 nM; in the series with DU-145 [6] it was 222 nM; in series [9] it was 88 nM; in the series with PC-3 [10], 7 nM. In the series on DU-145 [11], the IC50 amounted to 74 nM.
Consider `Fc1ccc(-c2nccc3ccc(-c4ccc5[nH]ccc5c4)cc23)cc1`, for which the half-inhibitory concentration (IC50) in the series with PC-3 [1] is 26 nM; with A-375 [4], 66 nM; in [5], 33 nM; with M14, 49 nM; in the series with LNCaP, 38 nM; with DU-145 [6] it was 47 nM. Moreover, half-maximal inhibition in series [7] (IC50) was put at 28 nM. Further, the half-life at 2 µM in series [3] came out at 30.7 min; in series [8], 2 min.
As to `COc1cc(-c2nccc3[nH]c(-c4ccc5[nH]ccc5c4)nc23)cc(OC)c1OC`, the IC50 in the series on PC-3 [1] came to 27 nM; in the series on A-375 [4] it was 22 nM; in the series on M14, 53 nM; with DU-145 [6], 121 nM; in series [9], 116 nM; in the series with PC-3 [10] it was 34 nM. In addition, in the series on DU-145 [11], the concentration for half-maximal inhibition (IC50) came out at 164 nM. Besides, the results for the half-life at 2 µM in series [3] and in [8] were 45.4 min and 16.1 min, respectively.
In the case of `Fc1ccc(-c2ccc3ccnc(-c4ccc(F)cc4)c3c2)cc1`, the half-inhibitory concentration (IC50) (in the series on PC-3 [1]; in the series with A-375 [4]; in series [5]; in the series on M14; in the series with LNCaP; in the series with DU-145 [6]) was above 30000 nM throughout. This compound also returned a 50% inhibitory concentration (IC50) in series [7] above 30000 nM.
For `COc1cc(-c2nccc3[nH]c(-c4cccc5ccn(S(=O)(=O)c6ccccc6)c45)nc23)cc(OC)c1OC`, the IC50 in the series on PC-3 [1] was determined as 623 nM; with A-375 [4] it was 551 nM; with M14 it was 471 nM; in the series on DU-145 [6], 1030 nM; in [9], 545 nM; in the series on PC-3 [10] it was 525 nM. Further, the concentration for half-maximal inhibition (IC50) with DU-145 [11] is above 30000 nM.

As usually defined, the IC50 is the concentration at which inhibition is half-maximal. A high value points to a need for much substance. For orientation: logP means the decadic logarithm of the partition coefficient of the neutral form, usually between octanol and water. A lower logP goes with lower lipophilicity. By half-life is commonly meant how long it takes for the measured level to halve. Low values mean fast loss, high ones slow loss.

The values are drawn from ChEMBL document CHEMBL3632606, “Structural Optimization of Indole Derivatives Acting at Colchicine Binding Site as Potential Anticancer Agents” (ACS Med Chem Lett, 2015).
